Measurements as given in publication PMC10958515 (ACS Chemical Neuroscience, 2024).
Read-outs that look alike come from different tables or passages of the source.

Legend:
NaV = settings: cited from earlier work
seizures = settings: cited from earlier work
hNaV1.1 = hNaV1.1 (Homo sapiens, UniProt P35498); experiment: Qube automated patch-clamp, NaV subtype inhibition; type: cell-based
hNaV1.2 = hNaV1.2 (Homo sapiens, UniProt Q99250); experiment: Qube automated patch-clamp, NaV subtype inhibition; type: cell-based
NaV1.6 [1] = target: T1, NaV1.6 (Homo sapiens, UniProt Q9UQD0); experiment: Steady-state and use-dependent inhibition; type: cell-based; settings: V0.5 holding potential
T1 sequence (Q9UQD0 whole entry): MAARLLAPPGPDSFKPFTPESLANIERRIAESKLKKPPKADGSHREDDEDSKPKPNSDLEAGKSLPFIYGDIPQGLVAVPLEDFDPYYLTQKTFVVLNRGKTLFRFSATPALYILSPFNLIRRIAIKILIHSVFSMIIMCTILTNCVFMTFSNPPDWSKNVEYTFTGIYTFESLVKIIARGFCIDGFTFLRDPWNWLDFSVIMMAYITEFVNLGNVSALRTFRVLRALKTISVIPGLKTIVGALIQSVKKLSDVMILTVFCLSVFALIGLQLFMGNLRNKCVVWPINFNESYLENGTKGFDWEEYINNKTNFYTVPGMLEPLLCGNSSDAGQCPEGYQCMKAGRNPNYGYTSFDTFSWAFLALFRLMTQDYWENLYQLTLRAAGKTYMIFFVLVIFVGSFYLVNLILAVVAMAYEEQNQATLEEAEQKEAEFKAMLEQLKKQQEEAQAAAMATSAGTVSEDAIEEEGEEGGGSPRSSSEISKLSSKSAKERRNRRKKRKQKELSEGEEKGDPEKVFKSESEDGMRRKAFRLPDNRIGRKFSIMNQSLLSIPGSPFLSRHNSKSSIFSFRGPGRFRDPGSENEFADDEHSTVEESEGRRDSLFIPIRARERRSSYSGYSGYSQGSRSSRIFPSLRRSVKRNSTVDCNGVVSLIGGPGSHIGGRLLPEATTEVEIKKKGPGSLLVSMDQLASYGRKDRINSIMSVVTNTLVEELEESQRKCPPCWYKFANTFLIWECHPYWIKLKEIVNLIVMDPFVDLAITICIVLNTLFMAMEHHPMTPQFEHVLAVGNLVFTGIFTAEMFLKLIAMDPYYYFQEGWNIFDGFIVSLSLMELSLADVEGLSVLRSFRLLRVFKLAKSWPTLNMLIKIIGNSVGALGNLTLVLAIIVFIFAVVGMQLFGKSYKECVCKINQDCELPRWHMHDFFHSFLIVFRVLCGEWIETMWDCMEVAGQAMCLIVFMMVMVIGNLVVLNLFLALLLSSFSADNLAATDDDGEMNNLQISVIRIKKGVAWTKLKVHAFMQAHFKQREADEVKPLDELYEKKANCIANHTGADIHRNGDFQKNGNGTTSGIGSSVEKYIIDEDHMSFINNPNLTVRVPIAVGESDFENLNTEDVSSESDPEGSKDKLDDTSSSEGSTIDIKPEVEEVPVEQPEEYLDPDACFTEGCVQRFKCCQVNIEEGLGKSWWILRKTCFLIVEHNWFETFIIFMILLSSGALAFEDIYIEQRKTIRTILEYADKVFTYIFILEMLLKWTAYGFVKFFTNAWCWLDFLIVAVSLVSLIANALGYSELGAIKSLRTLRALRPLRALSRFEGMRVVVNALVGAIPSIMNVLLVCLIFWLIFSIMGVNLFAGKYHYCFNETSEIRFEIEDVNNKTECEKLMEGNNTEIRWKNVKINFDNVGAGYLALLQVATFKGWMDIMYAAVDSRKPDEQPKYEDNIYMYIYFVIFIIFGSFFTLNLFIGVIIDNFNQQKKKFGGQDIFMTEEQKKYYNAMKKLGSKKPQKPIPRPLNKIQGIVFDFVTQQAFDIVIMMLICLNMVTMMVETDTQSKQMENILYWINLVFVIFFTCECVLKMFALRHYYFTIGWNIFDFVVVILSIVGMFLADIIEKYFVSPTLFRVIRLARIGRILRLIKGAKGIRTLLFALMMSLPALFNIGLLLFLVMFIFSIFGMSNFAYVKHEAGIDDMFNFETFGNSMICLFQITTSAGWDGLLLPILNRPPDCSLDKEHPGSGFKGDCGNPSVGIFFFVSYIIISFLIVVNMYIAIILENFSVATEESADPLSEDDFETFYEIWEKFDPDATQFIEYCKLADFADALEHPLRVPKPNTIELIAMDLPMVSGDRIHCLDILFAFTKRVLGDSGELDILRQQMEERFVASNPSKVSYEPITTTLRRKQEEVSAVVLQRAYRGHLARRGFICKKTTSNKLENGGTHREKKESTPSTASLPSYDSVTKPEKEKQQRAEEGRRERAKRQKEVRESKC
T1 sequence (Q92913 1-192 isoform Q92913-2 partner): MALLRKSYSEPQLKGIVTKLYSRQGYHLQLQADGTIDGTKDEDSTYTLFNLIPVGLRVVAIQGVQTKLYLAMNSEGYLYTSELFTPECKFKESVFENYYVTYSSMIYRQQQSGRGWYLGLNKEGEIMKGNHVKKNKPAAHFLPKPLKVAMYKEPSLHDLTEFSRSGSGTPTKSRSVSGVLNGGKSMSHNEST

hNaV1.5 = hNaV1.5 (Homo sapiens, UniProt Q14524); experiment: Qube automated patch-clamp, NaV subtype inhibition; type: cell-based
Sequence of hNaV1.5 (Q14524 whole entry): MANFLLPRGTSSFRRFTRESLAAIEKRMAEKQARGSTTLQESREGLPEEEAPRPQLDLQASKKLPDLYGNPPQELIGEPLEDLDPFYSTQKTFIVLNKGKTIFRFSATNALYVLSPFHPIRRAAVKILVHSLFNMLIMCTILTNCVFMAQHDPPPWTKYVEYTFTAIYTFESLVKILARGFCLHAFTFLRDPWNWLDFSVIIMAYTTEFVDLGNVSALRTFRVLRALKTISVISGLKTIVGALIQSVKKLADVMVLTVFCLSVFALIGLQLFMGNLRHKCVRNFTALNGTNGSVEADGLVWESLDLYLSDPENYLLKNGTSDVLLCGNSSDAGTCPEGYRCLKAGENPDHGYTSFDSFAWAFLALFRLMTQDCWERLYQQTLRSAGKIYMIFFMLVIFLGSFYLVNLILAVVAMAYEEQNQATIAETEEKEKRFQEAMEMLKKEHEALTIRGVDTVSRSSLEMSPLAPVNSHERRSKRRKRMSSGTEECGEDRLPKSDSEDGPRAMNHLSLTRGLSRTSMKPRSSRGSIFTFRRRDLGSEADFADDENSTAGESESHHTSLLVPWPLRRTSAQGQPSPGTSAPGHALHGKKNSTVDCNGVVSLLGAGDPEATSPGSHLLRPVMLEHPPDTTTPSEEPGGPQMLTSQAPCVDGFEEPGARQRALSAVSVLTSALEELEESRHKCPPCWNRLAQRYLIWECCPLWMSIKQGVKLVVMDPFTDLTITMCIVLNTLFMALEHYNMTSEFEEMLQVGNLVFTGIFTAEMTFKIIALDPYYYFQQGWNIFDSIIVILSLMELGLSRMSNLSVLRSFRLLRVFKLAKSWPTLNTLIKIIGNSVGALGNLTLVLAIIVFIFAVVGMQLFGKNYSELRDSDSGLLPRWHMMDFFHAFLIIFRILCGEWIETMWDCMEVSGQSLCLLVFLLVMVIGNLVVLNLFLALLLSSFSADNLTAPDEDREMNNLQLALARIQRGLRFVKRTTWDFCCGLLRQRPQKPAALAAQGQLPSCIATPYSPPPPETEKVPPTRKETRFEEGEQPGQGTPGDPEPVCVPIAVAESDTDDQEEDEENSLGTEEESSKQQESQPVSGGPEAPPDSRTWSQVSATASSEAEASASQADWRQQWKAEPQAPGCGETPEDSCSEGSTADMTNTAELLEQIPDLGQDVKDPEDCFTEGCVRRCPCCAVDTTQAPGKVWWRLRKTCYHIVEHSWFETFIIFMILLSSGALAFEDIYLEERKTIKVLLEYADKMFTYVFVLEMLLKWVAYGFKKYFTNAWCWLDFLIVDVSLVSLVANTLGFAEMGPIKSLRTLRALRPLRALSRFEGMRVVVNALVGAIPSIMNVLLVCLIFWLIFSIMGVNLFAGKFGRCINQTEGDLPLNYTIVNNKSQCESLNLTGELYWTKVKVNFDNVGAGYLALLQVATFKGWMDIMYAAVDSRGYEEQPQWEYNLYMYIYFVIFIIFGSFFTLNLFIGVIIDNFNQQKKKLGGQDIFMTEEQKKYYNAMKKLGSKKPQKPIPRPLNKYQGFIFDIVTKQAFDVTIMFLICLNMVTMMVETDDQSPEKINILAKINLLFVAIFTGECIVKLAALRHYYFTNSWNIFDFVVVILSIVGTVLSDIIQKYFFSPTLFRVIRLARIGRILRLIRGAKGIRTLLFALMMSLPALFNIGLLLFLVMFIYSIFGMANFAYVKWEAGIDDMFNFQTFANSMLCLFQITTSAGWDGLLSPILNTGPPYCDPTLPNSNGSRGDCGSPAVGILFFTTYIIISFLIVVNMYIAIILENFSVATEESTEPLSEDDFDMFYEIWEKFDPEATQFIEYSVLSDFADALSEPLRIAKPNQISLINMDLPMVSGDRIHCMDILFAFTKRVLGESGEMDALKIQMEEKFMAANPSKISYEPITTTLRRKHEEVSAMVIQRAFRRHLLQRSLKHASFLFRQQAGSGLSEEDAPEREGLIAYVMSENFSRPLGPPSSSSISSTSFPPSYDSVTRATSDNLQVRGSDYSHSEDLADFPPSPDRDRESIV

NaV1.6 [2] = target: T1, NaV1.6; experiment: Recovery from inactivation in presence of compound; type: cell-based
Method in brief: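 Human NaV1.6 cells on an automated planar patch-clamp platform at 27 °C. From −120 mV, a 10 s prepulse to 0 mV is followed by a 0 mV test pulse at varying intervals. Mean normalized recovery in compound is fitted biexponentially, and the slow time constant is plotted against concentration. The fraction recovered at 1.7 s quantifies the concentration dependence.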

[3] = IC50 for steady-state inhibition (P1), first pulse

SMILES | potency range (NaV) | IC50 (NaV1.6 [1]; [3]) | IC50 (hNaV1.5) | also measured
Nc1nnc(-c2cccc(Cl)c2Cl)c(N)n1 [lamotrigine] | 10 to 100 µM |  |  | 
Cc1cc(S(=O)(=O)Nc2cscn2)c(F)cc1N(C)[C@H]1CCN(Cc2ccccc2)C1 [NBI-921352] |  |  |  | efficacy in seizure models in vivo (seizures): efficacious and have improved tolerability in rodent seizure models
COC[C@@H](NC(C)=O)C(=O)NCc1ccccc1 [lacosamide] | 10 to 100 µM |  |  | 
NC(=O)N1c2ccccc2C=Cc2ccccc21 [carbamazepine] |  | 17 µM | 41.1 µM | IC50 (hNaV1.1): 39.3 µM; IC50 (hNaV1.2): 67.4 µM; IC50 (NaV1.6 [1]; IC50 for UDB (P500), 500th pulse): 16.2 µM
O=C1NC(=O)C(c2ccccc2)(c2ccccc2)N1 [phenytoin] |  | 12.1 µM | 23.8 µM | time to fully equilibrate with the inactivated states (NaV1.6 [2]): ≤ 10 s; IC50 (NaV1.6 [1]; read-out: IC50 for UDB (P500), 500th pulse): 6.8 µM
